G6PDH counter: counter-screen for G6PDH assay hits: L. mesenteroides G6PDH inhibition; Purified L. mesenteroides G6PDH, diaphorase/resazurin coupled fluorescence, 45 min; inhibition, % at 5 µM; 200,000 tested, 0.12% active; AID 1020
Diaphorase act: diaphorase activation or chemical reduction counter-screen; AID 1229; Diaphorase/resazurin coupled assay, resorufin fluorescence, 16 min; active compounds read high; 1 = vehicle wells, 0 = NADH-free wells; activation factor at 20 µM; 190,000 tested, 0.005% active;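 active means diaphorase activity raised at least twofold by the compound at 20 µM; inactive means activation factor below 2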
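Material: bacterial diaphorase enzyme (C. kluyveri); amount: enzyme 0.07 U/mL final; reagent: NADH substrate 0.114 mM plus resazurin dye 0.1 mM, final; doses: single compound dose of 20 µM, 1% DMSO final; timing: 16 min enzyme reaction, ambient temperature; measured by: fluorescence of resorufin, 544 nm excitation, 590 nm emission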
Diaphorase inh: counter-screen for diaphorase-based assays: diaphorase inhibitors and chemical oxidizers; diaphorase resazurin-to-resorufin fluorescence, NADH, 16 min; bacterial (C. kluyveri) enzyme, not human; inhibition, % at 20 µM; 190,000 tested, 0.69% active; AID 1217;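 active means primary screen inhibition at 20 µM above a set limit, cut at about 50% in these data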;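 further: plate controls were DMSO with full reaction for no effect and wells lacking NADH for full effect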
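System: Diaphorase enzyme from Clostridium kluyveri | Amount: Enzyme working solution with 0.14 U/mL diaphorase | Benchmarks: No-NADH positive control and DMSO neutral control | Signal: Fluorescence of resorufin formed from resazurin, Ex 544/Em 590 nm | Schedule: 16-min room-temperature incubation before reading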
WT yeast gro inh: growth inhibition of WT yeast, mitochondrial fusion screen | mitochondrial fusion phenotypic screen, WT strain | inhibition, % at 10 µM | 190,000 tested, 2.1% active | AID 1362; in the data active means inhibition above about 58%; tested in S. cerevisiae
Lmaj promast: inhibitors of Leishmania major promastigote growth | Leishmania major promastigotes, resazurin fluorescence viability | inhibition, % at 10 µM | 200,000 tested, 9% active | AID 1063;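 further: promastigotes grown with compound for 44 hours at 28 °C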
Active calls of the source: *. Sampled rows, rich in hits. Any-hit rate of the full collection: about 11%. Unless noted, no stated cut-off is given here; in the data, active means inhibition above about 50%; inactive means the rest.

C=CCN1C=CC=C/C1=C1\SC(=S)N(C)C1=O was read as G6PDH counter 3.9, Diaphorase act 1.1, Diaphorase inh -5.7, WT yeast gro inh -17.4 and Lmaj promast 0.7.
NC(=O)Nc1ccc(F)cc1 was read as G6PDH counter 0.4, Diaphorase act 1, Diaphorase inh 3.5, WT yeast gro inh -0.1 and Lmaj promast -4.2.
For COC(=O)NCC(c1cccnc1)N1CCOCC1 (stereo not drawn) the results were G6PDH counter 6.6, Diaphorase act 0.8, Diaphorase inh 18.4, WT yeast gro inh 8.3 and Lmaj promast -10.9.
Screening O=C(Nc1ccc(F)c([N+](=O)[O-])c1)c1ccc2c(c1)OCCO2 returned G6PDH counter 2.8, Diaphorase act 0.8, Diaphorase inh 19.4, WT yeast gro inh 8.6 and Lmaj promast -0.7.
For CCCNC(=S)N1CCN(Cc2ccc3c(c2)OCO3)CC1 the results were G6PDH counter -0.9, Diaphorase act 0.9, Diaphorase inh 9.0, WT yeast gro inh 5.0 and Lmaj promast 8.2.
Screening O=C(NNS(=O)(=O)c1ccc2ccccc2c1)C1CCN(Cc2ccccc2)CC1 returned G6PDH counter 3.0, Diaphorase act 0.9, Diaphorase inh 11.6, WT yeast gro inh 3.7 and Lmaj promast 42.2.
Screening O=C(NC1CCCC1)C(c1ccncc1)N(Cc1ccccc1)C(=O)Cc1cccs1 (stereo not drawn) returned G6PDH counter 12.6, Diaphorase act 0.9, Diaphorase inh 6.1, WT yeast gro inh 7.8 and Lmaj promast -3.2.
Screening O=C(COc1ccc(C(=O)c2ccccc2)cc1)NC1CCCCCC1 returned G6PDH counter 1.3, Diaphorase act 0.8, Diaphorase inh 16.9, WT yeast gro inh -27.1 and Lmaj promast 62.3*.
Screening CC(=O)c1c(NC(=O)c2ccccc2)[nH]c(-c2ccccc2)nc1=S returned G6PDH counter -1.8, Diaphorase act 0.3, Diaphorase inh 67.3*, WT yeast gro inh 22.7 and Lmaj promast -5.6.
`O=C1NN=C(c2ccc(Cl)cc2)CC1c1cccc(Br)c1` (stereo not drawn) gave G6PDH counter -2.8, Diaphorase act 1, Diaphorase inh 3.3, WT yeast gro inh 76.9* and Lmaj promast 9.4.
CCn1c(SCc2nc(-c3cccs3)no2)nnc1-c1c[nH]c2ccccc12 was read as G6PDH counter -28.0, Diaphorase act 0.7, Diaphorase inh 32.7, WT yeast gro inh 10.0 and Lmaj promast 72.2*.
Screening Cc1ccc(OCCSc2nc3ncnc(N)c3[nH]2)cc1 returned G6PDH counter 2.5, Diaphorase act 0.8, Diaphorase inh 19.8, WT yeast gro inh 17.7 and Lmaj promast 9.0.
Screening Cc1ccc(NC(=S)N2CCC(N(C)CC3CCCO3)CC2)cc1C (stereo not drawn) returned G6PDH counter 4.9, Diaphorase act 0.9, Diaphorase inh 8.6, WT yeast gro inh -2.3 and Lmaj promast 86.5*.
Screening CNC(=S)NCCC(c1ccccc1)c1ccccc1 returned G6PDH counter 5.7, Diaphorase act 0.8, Diaphorase inh 15.3, WT yeast gro inh 67.1* and Lmaj promast 0.8.
For Cc1ccc2nc3c(c(N)c2c1)CCN3c1ccccc1 the results were G6PDH counter 2.7, Diaphorase act 0.8, Diaphorase inh 18.5, WT yeast gro inh -15.2 and Lmaj promast 89.4*.
For O=C(NCC1(c2ccccc2)CCCC1)C1(c2ccccc2)CCCC1 the results were G6PDH counter 5.0, Diaphorase act 0.8, Diaphorase inh 21.2, WT yeast gro inh 83.3* and Lmaj promast 42.9.
For Cc1cccc(N/C(N)=N/c2nc(C)c(Cc3ccccc3)c(=O)[nH]2)c1 the results were G6PDH counter 9.7, Diaphorase act 0.9, Diaphorase inh 7.1, WT yeast gro inh 0.5 and Lmaj promast 0.5.
Screening O=C1C2CC=CCC2C(=O)N1c1ccc(NCCc2ccc(O)cc2)c([N+](=O)[O-])c1 (stereo not drawn) returned G6PDH counter 0.5, Diaphorase act 0.8, Diaphorase inh 17.6, WT yeast gro inh 4.1 and Lmaj promast 17.9.
CC(C)CC(=O)NC(=S)Nc1sc2c(c1C(N)=O)CCC2 was read as G6PDH counter 7.5, Diaphorase act 0.7, Diaphorase inh 28.2, WT yeast gro inh 12.2 and Lmaj promast -3.4.
For CC(C)C(=O)NC(c1ccc([N+](=O)[O-])cc1)c1c(O)ccc2ccccc12 (stereo not drawn) the results were G6PDH counter 7.9, Diaphorase act 0.6, Diaphorase inh 35.8, WT yeast gro inh 33.6 and Lmaj promast 97.2*.
Screening COc1cc2c(cc1OC)CN(CC(=O)Nc1cccc(C)c1)CC2 returned G6PDH counter 8.9, Diaphorase act 1.1, Diaphorase inh -10.6, WT yeast gro inh -11.9 and Lmaj promast 1.7.
For Cc1cc(NCCCN2CCOCC2)n2ncc(-c3ccc(Cl)cc3)c2n1 the results were G6PDH counter 6.2, Diaphorase act 0.9, Diaphorase inh 5.4, WT yeast gro inh 29.5 and Lmaj promast 99.0*.
`Cc1ccc2cc(C)c3nnc(SCC(=O)N4CCN(C(=O)c5ccco5)CC4)n3c2c1` gave G6PDH counter 6.5, Diaphorase act 0.5, Diaphorase inh 51.2*, WT yeast gro inh 18.8 and Lmaj promast -0.1.
Cc1cc2cc(CCNC(=O)c3ccc(S(=O)(=O)N4CCOCC4)cc3)c(=O)[nH]c2cc1C was read as G6PDH counter 3.3, Diaphorase act 0.4, Diaphorase inh 58.4*, WT yeast gro inh -6.3 and Lmaj promast 2.6.
`Cc1ccc(S(=O)(=O)NCC(c2cccnc2)N2CCOCC2)cc1` (stereo not drawn) gave G6PDH counter 2.1, Diaphorase act 0.9, Diaphorase inh 8.7, WT yeast gro inh -3.5 and Lmaj promast 6.2.
NS(=O)(=O)c1ccc(NC(CNS(=O)(=O)c2ccccc2)c2ccccc2)cc1 (stereo not drawn) was read as G6PDH counter 1.1, Diaphorase act 0.9, Diaphorase inh 10.2, WT yeast gro inh 1.1 and Lmaj promast 4.0.
CN1CCN(c2ccccc2NC(=O)c2sc3ccccc3c2Cl)CC1 was read as G6PDH counter -2.9, Diaphorase act 0.5, Diaphorase inh 46.3, WT yeast gro inh 10.2 and Lmaj promast 13.8.
For Cc1ccc(OCCN2CCN(c3nc(NCc4ccco4)c4ccccc4n3)CC2)cc1 the results were G6PDH counter 0.1, Diaphorase act 0.9, Diaphorase inh 7.4, WT yeast gro inh 47.7 and Lmaj promast 99.2*.
`COc1ccc(CCN2C(=O)CC(Cc3ccc(Br)cc3)C2=O)cc1OC` (stereo not drawn) gave G6PDH counter 6.2, Diaphorase act 0.8, Diaphorase inh 19.4, WT yeast gro inh 3.9 and Lmaj promast 55.9*.
Screening Cn1c(NCc2cc(Br)ccc2O)nc2ccccc21 returned G6PDH counter 9.7, Diaphorase act 1.1, Diaphorase inh -14.0, WT yeast gro inh -7.3 and Lmaj promast 21.6.
`c1nc(N2CCN(Cc3ccc4c(c3)OCO4)CC2)c2[nH]cnc2n1` gave G6PDH counter -14.0, Diaphorase act 1, Diaphorase inh 4.4, WT yeast gro inh -10.6 and Lmaj promast -0.5.
